Most compounds without a hit are left out; they make up all but 3.3% or so of the library.
ABHD4 inh = inhibitors of mouse ABHD4; hit rate 0.54% among 370,000; AID 720543; purified mABHD4, FP-Rh probe fluorescence polarization; inhibition, % at 8.92 µM; Q8VD66;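 active = inhibition exceeding the mean over every tested compound plus 3 SD, cut at about 30% in these data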;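 also: 0% = plate median of compound wells and 100% = S159A mutant with DMSO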
Target sequence (Q8VD66 whole entry, looked up): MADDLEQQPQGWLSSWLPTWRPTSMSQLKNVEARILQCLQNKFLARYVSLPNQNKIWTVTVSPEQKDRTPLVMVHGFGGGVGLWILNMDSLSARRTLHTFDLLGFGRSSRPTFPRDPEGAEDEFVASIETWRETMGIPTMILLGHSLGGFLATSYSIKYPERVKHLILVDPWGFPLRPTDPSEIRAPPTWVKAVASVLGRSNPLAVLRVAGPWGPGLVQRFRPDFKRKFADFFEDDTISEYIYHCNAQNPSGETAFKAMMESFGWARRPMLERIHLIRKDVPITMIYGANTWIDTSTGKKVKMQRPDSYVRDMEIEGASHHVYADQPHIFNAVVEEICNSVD
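Assay system: mABHD4 protein; medium: HEPES pH 7.0, NaCl, Pluronic buffer; dosing: 8.92 µM, single dose; schedule: 45 min + 60 min at 25 °C; signal: FP readout, ex 525 nm / em 598 nm; read-out: normalized percent inhibition of probe labeling; repeats: single replicate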
rCAG RNA binder = molecules binding r(CAG) RNA repeats; inhibition, % at 3 µM; r(CAG) RNA repeat, TO-PRO-1 dye displacement fluorescence; hit rate 1.3% among 370,000;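 active = inhibition above the plate cutoff, the mean of all test compounds on that plate plus 3 SD, cut at about 35% in these data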;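 also: 0% = DMSO alone and 100% = 100 µM mitoxantrone as full dye displacement; higher means more dye released from RNA so lower well fluorescence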
PRMT1 FP inh = inhibitors of human PRMT1; hit rate 1.3% among 370,000; Q99873; inhibition, % at 2.79 µM; recombinant PRMT1, activity-based probe fluorescence polarization;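 active = inhibition above about 21% made by adding two undisclosed values, limit read from the data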
HTRA1 inh = blocks human HTRA1 serine peptidase. Q92743. recombinant HTRA1, FP-rhodamine activity-based probe, fluorescence polarization. inhibition, % at 5.96 µM. hit rate 0.5% among 340,000. AID 504803; in the data active = inhibition above about 36%;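 also: 0% = enzyme with DMSO and 100% = wells lacking enzyme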
SIAE inh = blocks human sialic acid acetylesterase. inhibition, % at 9.66 µM. SIAE FP-Rh probe binding, fluorescence polarization. Q9HAT2. hit rate 0.69% among 370,000;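 active = inhibition above a cutoff: mean of compounds within the control limits plus 3 SD of those, cut at about 17% in these data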;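 also: 0% = plate median of compound wells and 100% = probe without SIAE protein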
* marks the source's active call; other numbers are inactive results; · = not tested or not shown.

SMILES	ABHD4 inh	rCAG RNA binder	PRMT1 FP inh	HTRA1 inh	SIAE inh
O=[N+]([O-])c1ccc(-c2ccc(C=Nc3cccc4ccccc34)o2)cc1	14.3	0.9	22.0*	-0.1	-1.1
CC(=O)OCC1=C(C(=O)O)N2C(=O)C(NC(=O)C(C)Cn3nc(C)c(Cl)c3C)C2SC1 (stereo unspecified)	-2.7	10.8	24.6*	0.8	6.0
COCc1cccc(-c2csc(C(NC(C)=O)c3cccc(OC)c3)n2)c1 (stereo unspecified)	-1.6	-0.7	-0.6	·	-0.3
O=c1[nH]c(Nc2ccccc2)cc2ccccc12	8.6	-0.8	3.5	9.7	-1.3
COc1cc(C2C(C#N)=C(N)Oc3c2ccc2ccccc32)ccc1OCC(=O)Nc1ccccc1C (stereo unspecified)	-1.6	35.7*	2.9	-38.4	-6.4
O=[N+]([O-])c1ccc(N2CCN(Cc3ccccc3)CC2)s1	-4.1	-1.7	-5.0	2.8	1.2
CC(O)C(=O)N/N=C/c1ccccc1C(=O)O (stereo unspecified)	-6.9	2.0	3.2	0.5	0.5
O=C(CCCN1C(=O)/C(=C\c2cccs2)SC1=S)Nc1cccc(C(=O)O)c1	-3.4	3.3	-2.8	7.4	1.5
COc1ccc(NC(=O)CN(C)C(=O)CCCN2C(=O)c3cccc4cccc(c34)C2=O)cc1	2.1	-3.7	-1.4	-9.1	-0.8
O=C(O)c1cc(S(=O)(=O)Nc2ccc3oc(=O)sc3c2)ccc1O	22.1	59.6*	85.8*	·	-2.5
Cc1ccc(S(=O)(=O)Nc2ccccc2CNc2cccc(C)n2)cc1	-5.1	3.8	1.1	-28.6	-0.9
O=C(CSc1ccc2c(c1)OCCO2)Nc1ncccc1O	1.8	0.1	23.9*	7.9	3.8
CCOC(=O)c1c(C)[nH]c(C=Nc2ccc(OC)cc2)c1O	7.6	3.4	21.7*	4.3	-0.9
Nc1nc(=S)c2ncn(C3OC(CO)C(O)C3O)c2[nH]1 (stereo unspecified)	13.5	27.8	23.1*	-0.8	5.7
CC(=O)OCC1=C(C(=O)O)N2C(=O)C(NC(=O)c3ccc(F)cc3)C2SC1 (stereo unspecified)	5.3	9.0	23.6*	0.2	6.9
O=C(NCc1ccc(F)cc1)c1cc(C2CCCCN2S(=O)(=O)c2cccs2)on1 (stereo unspecified)	-2.9	0.7	-4.8	·	5.1
CCCCn1c2ccccc2c2nnc(SCC(=O)NC3=NN=C(c4ccccc4)CS3)nc21	10.7	22.0	44.7*	·	-12.7
CCCCn1nc(NS(=O)(=O)c2cccc3nonc23)c2cc3cccc(C)c3nc21	22.6	74.3*	1.0	5.8	0.9
Cc1sc2nc(CSCC(=O)N(C)CC(=O)Nc3ccc(F)cc3)[nH]c(=O)c2c1C	3.4	1.7	23.1*	-4.9	6.5
O=c1[nH]c2cc3c(cc2cc1C(c1nnnn1C1CCCCC1)N1CCSCC1)OCCO3 (stereo unspecified)	-7.0	7.8	22.2*	6.2	-8.5
O=C(CSC1=NS(=O)(=O)c2ccccc21)Nc1ccccc1	4.7	1.6	62.7*	-2.1	4.0
O=C(CSC1CCc2ccccc21)NNC(=O)Nc1ccc(Cl)cc1 (stereo unspecified)	-9.4	6.9	-3.5	·	-8.9
O=C1NC(=S)S/C1=C\c1ccc(SCc2ccco2)o1	·	·	·	20.1	·
O=C(CCCc1nc2ccccc2s1)N1CCN(c2ccccc2)CC1	0.7	2.8	23.3*	-0.9	4.4
O=C(O)c1ccc(-c2ccc(/C=C3\NC(=O)N(Cc4ccc(Cl)cc4)C3=O)o2)cc1Cl	17.6	53.0*	43.1*	-6.5	-24.4
SMILES	ABHD4 inh	rCAG RNA binder	PRMT1 FP inh	HTRA1 inh	SIAE inh
Cc1nnc(SCC(=O)c2ccc(S(=O)(=O)N3CCOCC3)cc2)n1-c1ccccc1	-5.6	9.6	28.4*	0.5	-2.5
Cc1ccc(S(=O)(=O)Oc2ccc(/C=N/N=C3/NC(=O)C(CC(=O)O)S3)cc2)cc1 (stereo unspecified)	-0.3	31.1	-4.3	·	7.6
O=C1c2cccc3c([N+](=O)[O-])ccc(c23)C(=O)N1Cc1cccnc1	4.5	-18.6	21.3*	5.1	-1.5
O=P(COCCCCCOCP(=O)(c1ccccc1)c1ccccc1)(c1ccccc1)c1ccccc1	-1.2	-13.3	3.5	1.2	-0.7
NC(=O)CC1C(=O)N(c2ccc(F)cc2)C(=O)N1NC(=O)CCc1ccccc1 (stereo unspecified)	0.6	-2.6	0.9	2.7	10.3
O=C1c2ccccc2C(=O)N1/N=C/c1ccc(O)c(O)c1O	·	·	·	44.1*	·
C[C@@H]1ON(C)[C@H]2C[C@H]3c4[nH]c5c(-c6ccc(F)cc6)cccc5c4CCN3C(=O)[C@@H]12	-0.3	5.3	-2.5	·	7.5
COc1ccc(C(=O)/C(C#N)=N/Nc2ccccc2[N+](=O)[O-])cc1	1.1	15.6	0.0	5.6	11.5
COc1cccc(/C=N/NC(=O)C[n+]2ccccc2)c1O	-5.7	-1.5	-2.2	-3.1	-0.2
CC(C)(C)N(Cc1cn(Cc2ccccc2)nn1)S(=O)(=O)c1ccccc1Br	-12.0	2.9	0.4	·	-5.0
Cc1cccc(-c2cccc3c4c([nH]c23)[C@@H]2C[C@H](N(C)C(=O)c3ccccc3C)[C@H]([C@H](C)O)CN2CC4)c1	1.7	4.0	-6.6	·	-4.7
O=C(NC1CCCCN(Cc2ccc(Cl)cc2)C1=O)c1c(F)cccc1F (stereo unspecified)	-8.8	0.1	-7.9	·	-3.6
O=C(OC12CCCN(C1)/C(=C/c1ccccc1)C2)c1cccc(F)c1 (stereo unspecified)	0.4	-1.0	-6.0	·	6.2
COc1cccc(/C=C2\SC(=S)N(CCC(=O)Nc3ccc(O)cc3)C2=O)c1	-38.8	14.1	8.9	0.6	-3.9
Cc1ccccc1C(=O)N[C@H](C(=O)OCC(=O)c1ccc[nH]1)C(C)C	-7.5	1.5	1.2	1.5	-1.3
Clc1cc(Cl)cc(CN2CCN(c3ncc(Cc4ccccc4)cn3)CC2)c1	0.8	4.5	1.7	·	2.9
CC1(C)C(C(=O)O)N2C(=O)C(NC(=O)Cc3ccccc3)C2S1=O (stereo unspecified)	-1.4	1.4	22.9*	4.7	9.7
O=C(NC(=S)Nc1ccc(F)c([N+](=O)[O-])c1)c1ccccc1F	4.5	5.4	33.0*	-5.1	3.3
CC1OC2(C)OC(=N)C1(C#N)C(C#N)(C#N)C2c1ccccc1 (stereo unspecified)	20.6	13.4	24.8*	10.9	1.8
OC(c1ccccc1)(c1ccccc1)C1CCN(CCCOc2ccc(-c3ccc(F)cc3F)cc2)CC1	25.7	8.2	2.1	·	-0.6
NC(=S)c1ccc[n+]([O-])c1	3.1	2.4	59.1*	-3.0	-1.7
CC(=O)NC1C(Oc2ccc3c(C)cc(=O)oc3c2)OC(COC(C)=O)C(OC(C)=O)C1OC(C)=O (stereo unspecified)	2.8	-0.2	-1.3	-0.3	1.5

Source: PubChem BioAssay (The Scripps Research Institute Molecular Screening Center)
